Here are results for 37 variants from the RNAGym collection of RNA variant scans (doi:10.1126/science.aae0568).

B1: tRNA (parent)
chain: GUUCCGUUGGCGUAAUGGUAACGCGUCUCCCUCCUAAGGAGAAGACUGCGGGUUCGAGUCCCGUACGGAACG

This sample holds only a part of the variants without activity. Where only a bound is given, the exact number is not on record here.

In this data set the parent is B1. In words: yeast fitness relative to wild type (ratio to wild type); higher = fitter; tRNA-Arg(CCU), competitive growth, 37 C, YPD. A digest of the protocol:
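Variants of the tRNA-Arg(CCU) gene, chemically synthesised with a 3% per-site mutation rate at 69 sites, were placed at the native genomic locus in Saccharomyces cerevisiae. The pooled strains were competed in YPD at 37°C for 24 hours in six parallel replicates. Gene amplicons from the start population and from each end population were read by 100-nucleotide paired-end sequencing. Darwinian fitness relative to wild type came from changes in genotype frequencies; genotypes needed ≥ 100 starting reads, and estimates < 0.5 were set to 0.5.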
For the variant GUUCCGUUGACGUAAUAGUAACGCGUCUACCUCGUAAGGAGACGACUGCGGGUUCGAGUGCCGUACGGAACG [G10A G17A C29A C34G A43C C60G], the yeast fitness is no more than 0.5.
With GUUCCGUUGACGUAAUGGUAACCCGUCUCCCUCCUAAGGAGAAGGCUGCGGGUUCGAGUCCCGUUCGGAACG [G10A G23C A45G A65U] the figure was no more than 0.5; with GUUCCGUUGACGUAAUGGUAACGCGUCUCCCUCCUAAGGAGAAGACUGCAGGUUCGAGACACGUACGGAACG [G10A G50A U59A C61A], no more than 0.5; with GUUCCGUUGACGUAAUGGUAACCCGUCUUCCUCCUCAGGAGAAGACUGGGGGUUCGAGUCCCGUACGGACCG [G10A G23C C29U A36C C49G A70C], 0.553.
With GUUCCGUUGACAUAAAGAUAACGCGUCUCCCUCCUAAGGAGAAGUCUGCGGGUUCGAGUCCCGUACGGAACG [G10A G12A U16A G18A A45U] the figure was no more than 0.5; with GUUCCGUUGACGUAAUAGUAACGCGUCUCGCUCCAAAGGAGAAGACUGCAGGUUCGAGUCCCGUACGGAACG [G10A G17A C30G U35A G50A], 0.626; with GUUCCGUUGACGUAAUGGUAACGCGUCUCCCUCCUAAGGAGAAGACUGCGGGUUCAAGUCCCGUACGGUACG [G10A G56A A69U], 0.601.
Turning to GUUCCGUUGACGUAAUGGUAACGCGUCUCCCUCCUAACGAGAAGACUGCAGGUUCGAGUCCCGUACGGGACG [G10A G38C G50A A69G], the yeast fitness is no more than 0.5.
Regarding GUUCCGUUGACGUAAUGGUAACGCGUCUCCCUCCUAAGGAGAAGACUGCAAGUUCGAGUCCCGUACGGAACG [G10A G50A G51A], the yeast fitness was no more than 0.5.
GUUCCGUUGACGAAAUGGUAACGCGUCUCCCUCCUAAGGAGAAGACUGCGGGUUCGAGUCCCGUACGGAACG [G10A U13A]: the yeast fitness amounted to 0.684.
Under GUUCCGUUGACGGAAUGGUAACGCGUUUCCCUCCUAAGGAGAAGAGUGCGGGUUCGAGUCCCGUACGGCACG [G10A U13G C27U C46G A69C] stands 0.506; under GUUCCGUUGACGUAAAGGUAACGCGUCUCCCUCCUAAGGAGAAGACUACGGGUUCGAGUCCCGUUCGGAACG [G10A U16A G48A A65U], no more than 0.5; under GUUCCGUUGACGUAAUAGUAACGCGUCUCGCUCCUAAGGAGAAGACUGCGGGUUCGAGUCCCGUACUGAACG [G10A G17A C30G G67U], no more than 0.5.
Under GUUCCGUUGACGUAAUGGUAACGCGUCUCCCUCCUAAGGAGAAGAGUGCGGGUUCGAGUCCCGUCCGGAACG [G10A C46G A65C] stands 0.597.
Regarding GUUCCGUUGACGUAAUAGUAACGCGUCCCCGUCCUAAGGAGAAGACUGCGGGUUCGAGUCCCGUACCGAACG [G10A G17A U28C C31G G67C], the yeast fitness was no more than 0.5.
Under GUUCCGUUGACGUAAUGGUAACGCGUCUCCCUCCUAAAGAGAAGGCUGCGGGUUCGAGUCCCGUACGGAGCG [G10A G38A A45G A70G] stands no more than 0.5; under GUUCCGUUGACGCAAUGGUAACGCGUCUCCGUCCUAAGGAGAAGACUGCGGGUUCGCGUCCCGUACGGAACG [G10A U13C C31G A57C], 0.587; under GUUCCGUUGACGUAAUGGUAACGCGUCUCCCUCCUAAGGAGAAGACUGCGGGUUGGAGUCCCGUACGGAACG [G10A C55G], 0.605.
With GUUCCGUUGACGUAAUGGUAACGCGUCUCCCUCCUAAGGAGAAGACUGCGGGUUUGAGUCCCGUACGGAACG [G10A C55U], the yeast fitness came to 0.559.
With GUUCCGUUGACGUAAUGGUAACGCGUCUCCCUCCUAAGGAGAAGACUGCGAGUUCGAGUCCCGUAUGGAACG [G10A G51A C66U] the figure was no more than 0.5.
With GUUCCGUUGACGUAAUGGUAACGCGUCUCCCUCCUAAGGAGAAAACUGCGGGUCCGAGUCCCGUACCGAACG [G10A G44A U54C G67C], the yeast fitness is no more than 0.5.
On to GUUCCGUUGACGUAAUGGUAACGCGUCUCCCUCCUAAGGAGAAGACUGCGGGUUCGAGUCCCGUACGAAGCG [G10A G68A A70G], for which the yeast fitness was 0.596.
Under GUUCCGUUGACGUAAUGGUAACGCGUCUCCCUCCUAACGAGAAGACUGCGGGUUCGAGUCCCGUACUGAACG [G10A G38C G67U] stands no more than 0.5.
As to GUUCCGUUGACGUAAUGGUAACCCGUCUUCCUCCUCAGGAGAAGACUGCGGGUUCGAGUCCCGUACGGAACG [G10A G23C C29U A36C], the yeast fitness came to 0.532.
With GUUCCGUUGACGUAAAGGUAACGCGUCUCCCUCCUAAGGAGAAGACUGCGGGUUCGAGUCCCGUUCGGAACG [G10A U16A A65U] the figure was 0.575.
Take GUUCCGUUGACGAAAUGGUAACGCGUCUCUCUCCUAAGGAGAAGACUGCGGGUUGGACUCCCGUACGGAACG [G10A U13A C30U C55G G58C]: the yeast fitness is no more than 0.5.
Under GUUCCGUUGACGUAAUGGUAACGCGUCUCCCUCCUAAGGAGAAGACUGCGGGUUCGAGUGCCGUACGGGACG [G10A C60G A69G] stands 0.616; under GUUCCGUUGACGUAAUGGUAACGCGUCUCCCUCGUAAGGCGAAGAGUGCGGGUUCGAGUCCCGUACGGAACG [G10A C34G A40C C46G], no more than 0.5.
With GUUCCGUUGACGAAAUGGUAACGUGUCUCCCUCCUAAGGAGAAGCCUGCGGGUUCGAGUCCCGUGGGGAACG [G10A U13A C24U A45C A65G C66G] the figure was no more than 0.5; with GUUCCGUUGACGUAAUGGUAACGCGUCUCCCUCCUAAGGAGAAGACUACGGGUUAGAGUCCCGUACGGAACG [G10A G48A C55A], no more than 0.5; with GUUCCGUUGACGUAAUAGAAACGCGUCUUCCUCGUAAGGAGAAGACUGCGGGUUCGAGUCCCGUACGGAACG [G10A G17A U19A C29U C34G], no more than 0.5.
With GUUCCGUUGACAUAAUGGUAACGCGUCUCCCUCUUAAGGAGAAGUCUGGGGGUUCGAGUCCCGUACGGAACG [G10A G12A C34U A45U C49G] the figure was no more than 0.5; with GUUCCGUUGACGUAAUGGUAACGCGUCUCCCUCCUAAGGAGAAAACUGCGGGUUCGAGUCCCGUAUGGAACG [G10A G44A C66U], 0.534.
For GUUCCGUUGACGUAAUCGUAACGCGUCUCGCUGCUAAGGAGAAGACUGCGGGUUCGAGUCACGUACGGUACG [G10A G17C C30G C33G C61A A69U], the yeast fitness turned out to be 0.581.
As for GUUCCGUUGACGAAAUGGUAACGCGUCUCCCUCCUAAGGAGAAGACUGCGGGUUCGAGUCCCGUACCGAACG [G10A U13A G67C], the yeast fitness is no more than 0.5.
With GUUCCGUUGACGUAAUGGUAACGCGUCUCCCUCCUAAGCAGAAGACUGCGGGUUCGAGUCCCGUACGGAGCG [G10A G39C A70G] the figure was 0.589; with GUUCCGUUGACGUAAUAGUAACGCGUCUCCCUCCUAAGGAGAAGACUGCGGGUUCGAGUCAUGUUCGGCACG [G10A G17A C61A C62U A65U A69C], no more than 0.5.
